Measurements published in ChEMBL document CHEMBL1124128, “Angiotensin-converting enzyme inhibitors. Mercaptan, carboxyalkyl dipeptide, and phosphinic acid inhibitors incorporating 4-substituted prolines” (J Med Chem, 1988).

Experiments:
[1] = target: T1, Angiotensin-converting enzyme (Rattus norvegicus, UniProt P47820); test: In vitro inhibitory activity against angiotensin I converting enzyme of rats.; conditions: read-out: I50
T1 sequence (P47820 whole entry): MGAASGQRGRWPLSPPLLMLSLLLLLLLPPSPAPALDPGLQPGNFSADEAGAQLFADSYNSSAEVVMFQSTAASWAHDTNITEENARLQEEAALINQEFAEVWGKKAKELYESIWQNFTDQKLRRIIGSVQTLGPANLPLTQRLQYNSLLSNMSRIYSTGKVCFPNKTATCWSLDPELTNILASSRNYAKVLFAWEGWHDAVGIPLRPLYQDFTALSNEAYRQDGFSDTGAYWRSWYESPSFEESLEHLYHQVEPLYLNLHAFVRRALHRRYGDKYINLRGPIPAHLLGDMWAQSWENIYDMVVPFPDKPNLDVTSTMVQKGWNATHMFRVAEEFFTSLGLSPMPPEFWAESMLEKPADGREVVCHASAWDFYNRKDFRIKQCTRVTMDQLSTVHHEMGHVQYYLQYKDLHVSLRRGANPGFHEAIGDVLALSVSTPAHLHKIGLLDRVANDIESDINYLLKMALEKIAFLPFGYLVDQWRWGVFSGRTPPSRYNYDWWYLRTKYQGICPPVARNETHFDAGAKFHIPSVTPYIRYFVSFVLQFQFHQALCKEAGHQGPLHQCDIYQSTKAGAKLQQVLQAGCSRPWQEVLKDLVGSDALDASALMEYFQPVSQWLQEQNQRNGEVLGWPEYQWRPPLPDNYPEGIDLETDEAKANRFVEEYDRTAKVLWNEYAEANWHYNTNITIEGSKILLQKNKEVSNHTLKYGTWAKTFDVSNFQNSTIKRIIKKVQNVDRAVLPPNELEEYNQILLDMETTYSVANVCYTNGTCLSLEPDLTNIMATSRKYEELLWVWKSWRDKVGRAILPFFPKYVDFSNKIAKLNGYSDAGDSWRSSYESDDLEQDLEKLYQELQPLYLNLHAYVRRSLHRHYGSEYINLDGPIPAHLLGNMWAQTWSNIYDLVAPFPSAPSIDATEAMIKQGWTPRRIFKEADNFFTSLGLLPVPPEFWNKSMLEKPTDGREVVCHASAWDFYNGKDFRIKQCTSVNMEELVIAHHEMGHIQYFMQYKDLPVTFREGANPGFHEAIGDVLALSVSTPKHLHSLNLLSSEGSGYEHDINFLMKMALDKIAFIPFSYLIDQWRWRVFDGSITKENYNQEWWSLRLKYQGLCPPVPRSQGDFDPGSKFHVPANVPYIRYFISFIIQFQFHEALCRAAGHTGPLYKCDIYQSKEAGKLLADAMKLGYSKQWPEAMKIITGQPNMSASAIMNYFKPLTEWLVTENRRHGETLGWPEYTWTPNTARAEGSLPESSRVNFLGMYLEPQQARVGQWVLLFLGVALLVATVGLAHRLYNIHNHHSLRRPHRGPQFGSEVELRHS

[2] = tested on: Rattus norvegicus; test: % Inhibition of angiotensin-I induced pressor response in normotensive rats after intravenous dosing of 0.015 umol/kg; format: functional
Outline: (§1)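 Male Sprague–Dawley rats (225–275 g) fitted with indwelling abdominal aorta and vena cava catheters, recovered at least 2 weeks, then tested conscious and unrestrained. Aortic pressure was recorded directly. Pressor responses to AI (310 ng/kg iv) and AII (100 ng/kg iv) were taken before dosing. Compound was given iv in water or 5% NaHCO3, and responses were followed up to 70 min. Maximum % inhibition is the mean of four animals per dose.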

[3] = tested on: Rattus norvegicus; test: % Inhibition of angiotensin-I induced pressor response in normotensive rats after intravenous dosing of 0.05 umol/kg; format: functional; outline: as §1
[4] = tested on: Rattus norvegicus; test: % Inhibition of angiotensin-I induced pressor response in normotensive rats after intravenous dosing of 0.15 umol/kg; format: functional
Outline: (§2)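 Conscious, unrestrained male Sprague–Dawley rats (225–275 g) with indwelling aortic and vena caval catheters, allowed at least 2 weeks of recovery. Aortic pressure recorded directly. Baseline pressor responses to AI (310 ng/kg iv) and AII (100 ng/kg iv) were taken first. Compound was given iv in 0.1 mL water or 5% NaHCO3, and responses were followed for up to 70 min. Maximum % inhibition is the mean of four animals per dose.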

[5] = target: T2, Angiotensin-converting enzyme (Rattus norvegicus) (UniProt P47820); test: In vitro inhibition of rat Angiotensin I converting enzyme
T2 sequence (whole entry): T1 sequence (P47820 whole entry)

[6] = tested on: Rattus norvegicus; test: % Inhibition of angiotensin-I induced pressor response in normotensive rats after intravenous dosing of 0.5 umol/kg; format: functional; outline: as §2
[7] = target: T2, Angiotensin-converting enzyme (Rattus norvegicus); test: Evaluated for inhibition of Angiotensin I converting enzyme in rat; format: functional; conditions: concentration not given here
[8] = tested on: Rattus norvegicus; test: % Inhibition of angiotensin-I induced pressor response in normotensive rats after peroral dosing of 5 umol/kg; format: functional; conditions: po
Outline: (§3)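 Conscious, unrestrained catheterized male Sprague–Dawley rats (225–275 g) had direct aortic pressure recording. Baseline pressor responses were taken to AI (310 ng/kg iv) and AII (100 ng/kg iv). Compound was given orally in water, 5% NaHCO3 or 1% agar suspension. AI and AII responses were then tracked up to 280 min. Maximum % inhibition is the mean response of four animals per dose.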

[9] = tested on: Rattus norvegicus; test: % Inhibition of angiotensin-I induced pressor response in normotensive rats after intravenous dosing of 1.5 umol/kg; format: functional; outline: as §2
[10] = tested on: Rattus norvegicus; test: % Inhibition of angiotensin-I induced pressor response in normotensive rats after peroral dosing of 15 umol/kg; format: functional; conditions: po; outline: as §3
[11] = tested on: Rattus norvegicus; test: % Inhibition of angiotensin-I induced pressor response in normotensive rats after intravenous dosing of 5 umol/kg; format: functional; outline: as §2
[12] = tested on: Rattus norvegicus; test: % Inhibition of angiotensin-I induced pressor response in normotensive rats after peroral dosing of 0.5 umol/kg; format: functional; conditions: po; outline: as §3
[13] = tested on: Rattus norvegicus; test: % Inhibition of angiotensin-I induced pressor response in normotensive rats after peroral dosing of 1.5 umol/kg; format: functional; conditions: po; outline: as §3

With `C[C@H](CS)C(=O)N1C[C@@H](c2ccccc2)C[C@H]1C(=O)O` the IC50 [1] was 30 nM.

In the case of `C[C@H](N[C@@H](CCc1ccccc1)C(=O)O)C(=O)N1C[C@@H](C2CCCCC2)C[C@H]1C(=O)O`, the IC50 [1] is reported as 5 nM, the inhibition in vivo at 0.015 µmol/kg [2] is reported as 21% and the inhibition in vivo at 0.05 µmol/kg [3] is reported as 48%. It also gave an inhibition in vivo at 0.15 µmol/kg [4] of 92%.

`O=C(O)[C@@H]1C[C@H](c2ccccc2)CN1C(=O)CP(=O)(O)CCCCc1ccccc1` showed a T50 [5] of 7 nM, an inhibition in vivo at 0.05 µmol/kg [3] of 16% and an inhibition in vivo at 0.15 µmol/kg [4] of 69%. The inhibition in vivo at 0.5 µmol/kg [6] was 97%.

With `O=C(O)[C@@H]1C[C@H](C2CCCCC2)CN1C(=O)CP(=O)(O)CCCCc1ccccc1` the inhibition [7] was 72%, the T50 [5] was 7 nM and the inhibition in vivo at 0.05 µmol/kg [3] was 26%. The inhibition in vivo at 0.15 µmol/kg [4] was 73%, the inhibition in vivo at 0.5 µmol/kg [6] was 84% and the inhibition in vivo at 5 µmol/kg [8] was 13%.

`CO[C@H]1C[C@@H](C(=O)O)N(C(=O)[C@H](C)CS)C1` was tested, and the IC50 [1] was 2.8 nM.

Work on `C[C@H](CS)C(=O)N1C[C@@H](Oc2ccc3ccccc3c2)C[C@H]1C(=O)O` yielded an IC50 [1] of 13 nM.

`CS[C@H]1C[C@@H](C(=O)O)N(C(=O)CP(=O)(O)CCCCc2ccccc2)C1` was tested, and the T50 [5] was 32 nM, the inhibition in vivo at 0.15 µmol/kg [4] was 29% and the inhibition in vivo at 0.5 µmol/kg [6] was 69%. The inhibition in vivo at 1.5 µmol/kg [9] was 89%.

`CS[C@@H]1C[C@@H](C(=O)O)N(C(=O)[C@H](C)N[C@@H](CCc2ccccc2)C(=O)O)C1` showed an IC50 [1] of 5 nM, an inhibition in vivo at 0.015 µmol/kg [2] of 29% and an inhibition in vivo at 0.05 µmol/kg [3] of 69%. For the same compound, the inhibition in vivo at 0.15 µmol/kg [4] was 77%.

For `CO[C@@H]1C[C@@H](C(=O)O)N(C(=O)[C@H](C)CS)C1`, the IC50 [1] was 12 nM.

In the case of `C[C@H](CS)C(=O)N1C[C@@H](C2CCCCC2)C[C@H]1C(=O)O`, the IC50 [1] is reported as 2 nM.

`C[C@H](CS)C(=O)N1C[C@@H](Sc2ccc3ccccc3c2)C[C@H]1C(=O)O` was tested, and the IC50 [1] was 96 nM.

Work on `C[C@H](N[C@@H](CCc1ccccc1)C(=O)O)C(=O)N1CCC[C@H]1C(=O)O` [ENALAPRILAT ANHYDROUS] yielded an inhibition in vivo at 0.015 µmol/kg [2] of 11%, an inhibition in vivo at 0.05 µmol/kg [3] of 67% and an inhibition in vivo at 0.15 µmol/kg [4] of 90%. For the same compound, the inhibition in vivo at 5 µmol/kg [8] was 46% and the inhibition in vivo at 15 µmol/kg [10] was 85%.

With `C[C@H](CS)C(=O)N1C[C@@H](Sc2ccc(Cl)cc2)C[C@H]1C(=O)O` the IC50 [1] was 11 nM.

Compound `O=C(O)[C@@H]1C[C@H](Sc2ccccc2)CN1C(=O)CP(=O)(O)CCCCc1ccccc1` has a T50 [5] of 20 nM, an inhibition in vivo at 0.15 µmol/kg [4] of 27% and an inhibition in vivo at 0.5 µmol/kg [6] of 34%. It also gave an inhibition in vivo at 1.5 µmol/kg [9] of 65% and an inhibition in vivo at 5 µmol/kg [11] of 88%.

`C[C@H](CS)C(=O)N1C[C@@H](Sc2ccc(F)cc2)C[C@H]1C(=O)O` showed an IC50 [1] of 17 nM.

In the case of `C[C@H](N[C@@H](CCc1ccccc1)C(=O)O)C(=O)N1C[C@@H](Sc2ccccc2)C[C@H]1C(=O)O`, the IC50 [1] is reported as 2 nM, the inhibition in vivo at 0.015 µmol/kg [2] is reported as 20% and the inhibition in vivo at 0.05 µmol/kg [3] is reported as 43%. The inhibition in vivo at 0.15 µmol/kg [4] was 85%, the inhibition in vivo at 0.5 µmol/kg [12] was 23% and the inhibition in vivo at 1.5 µmol/kg [13] was 31%. It also gave an inhibition in vivo at 5 µmol/kg [8] of 67% and an inhibition in vivo at 15 µmol/kg [10] of 78%.

Work on `C[C@H](CS)C(=O)N1C[C@@H](O)C[C@H]1C(=O)O` yielded an IC50 [1] of 8.6 nM.

`C[C@H](CS)C(=O)N1CC2(C[C@H]1C(=O)O)SCCS2` gave an IC50 [1] of 6.5 nM.

With `C[C@H](N[C@@H](CCc1ccccc1)C(=O)O)C(=O)N1C[C@@H](c2ccccc2)C[C@H]1C(=O)O` the IC50 [1] was 5 nM.
